One series has as its system Rattus norvegicus. Description: Biodistribution in Sprague-Dawley rat olfactory bulbs at 1 to 3 MBq, iv after 30 mins by gamma counting. It is filed as ADME, organism-based, Olfactory bulb. The conditions noted are these: in vivo, 0.5 h. The method in brief: (§1)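 Tracer formulated in Dulbecco's PBS and given iv, about 1–3 MBq at 10 MBq/mL, under 4% isoflurane, to naive rats (n = 3). Animals were killed at set times after injection. Brain was dissected into regions including striatum and olfactory bulbs, and activity was counted by gamma counter. Values are % id/g, and regional ratios were taken between times or regions.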

Series [1] in a line: Metabolic stability in Sprague-Dawley rat brain assessed as compound remaining at 1 to 3 MBq, iv after 30 mins by HPLC analysis. It is filed as ADME, organism-based. The conditions noted are these: read-out: Stability.
Series [2] in a line: Ratio of drug uptake in striatum in Sprague-Dawley rat at 1 to 3 MBq, iv after 2 mins to drug uptake in striatum in Sprague-Dawley rat at 1 to 3 MBq, iv after 30 mins. Conditions: in vivo.
The nature of series [3]: Ratio of drug uptake in olfactory bulb to striatum in Sprague-Dawley rat at 1 to 3 MBq, iv after 30 mins by gamma counting. The conditions noted are these: in vivo, 0.5 h.
A further series has as its target Translocator protein (Rattus norvegicus, UniProt P16257). Description: Displacement of [3H]PK11195 from TSPO receptor in Wistar rat heart homogenate after 15 mins. It is filed as tissue-based. On the technique in general: Displacement assays read how much labelled ligand stays bound in the presence of the test substance.
A short description of series [4]: Metabolic stability in Sprague-Dawley rat brain assessed as compound remaining at 1 to 3 MBq, iv after 60 mins by HPLC analysis. It is filed as ADME, organism-based. The conditions noted are these: read-out: Stability. The method in brief:
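Radiotracer was injected iv into rats. Brain and plasma were sampled at 10, 30 and 60 min post injection to follow metabolic fate. Brain radioactivity at 60 min is expressed as % parent tracer remaining.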

The test system of another series is Brain. Description: Biodistribution in Sprague-Dawley rat whole brain at 1 to 3 MBq, iv after 2 mins by gamma counting. It is filed as ADME, organism-based. Conditions: in vivo. The gist of the method: as §1

The term Ki denotes the equilibrium dissociation constant of an inhibitor or competing ligand from its target. Low readings indicate higher affinity, high ones lower affinity.

Sequence of Translocator protein (P16257 whole entry, looked up): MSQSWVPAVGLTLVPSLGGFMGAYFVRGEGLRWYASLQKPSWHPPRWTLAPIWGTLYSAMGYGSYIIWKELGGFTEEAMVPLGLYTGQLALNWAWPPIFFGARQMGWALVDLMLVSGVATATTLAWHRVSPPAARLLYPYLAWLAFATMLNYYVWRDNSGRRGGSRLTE

Compound `CCN(CC)C(=O)C1Sc2ccccc2-c2c1c1ccccc1n2CCF` (stereo not given) returned a Drug uptake in the series on Rattus norvegicus of 0.17 % ID/g. Further, the remaining at 0.5 h in series [1] worked out at 95%. Besides, the Ratio in series [2] was found to be 2.16; in series [3], 1.42. In addition, at Translocator protein, affinity was put at a Ki of 0.67 nM.
As for `CN(Cc1ccccc1)C(=O)C1CCCc2c1c1ccccc1n2CC[18F]` (stereo not given), the remaining at 1 h in series [4] stood at 81%. In addition, the Drug uptake with Rattus norvegicus is 0.34 % ID/g; in the series with Brain, 0.55 % ID/g. The Ratio in series [2] was 4.7; in series [3], 3.4.
Take `O=C(C1CCCc2c1c1ccccc1n2CC[18F])N1CCCCCC1` (stereo not given): the remaining at 1 h in series [4] amounted to 79%. For the same compound, the Drug uptake with Rattus norvegicus worked out at 0.33 % ID/g; with Brain, 0.45 % ID/g. In addition, the results for the Ratio in series [2] and in series [3] were 5.38 and 4.13, respectively.
As to `CC(C)N(C)C(=O)C1CCCc2c1c1ccccc1n2CC[18F]` (stereo not given), the remaining at 1 h in series [4] was found to be 74%. Further, the figures for the Drug uptake in the series on Rattus norvegicus and with Brain were 0.35 % ID/g and 0.53 % ID/g, respectively. For the same compound, the Ratio in series [2] was 4.54; in series [3], 3.18.

The values above are taken from ChEMBL document CHEMBL1944627, “[¹⁸F]GE-180: a novel fluorine-18 labelled PET tracer for imaging Translocator protein 18 kDa (TSPO)” (Bioorg Med Chem Lett, 2012).
